# Laboratory results from paper PMC9078949 (RSC Advances, 2018).
# Several values for one entry are separate records, joined by “and”; a condition that tells them apart may be missing. Identical values can stand only once.
# Tests used:
# CXCR1 = target: T1, CXCR1 (Homo sapiens, UniProt P25024); test: CXCR1 antagonistic activity assay; assay type: cell-based
# T1 sequence (P25024 1-350): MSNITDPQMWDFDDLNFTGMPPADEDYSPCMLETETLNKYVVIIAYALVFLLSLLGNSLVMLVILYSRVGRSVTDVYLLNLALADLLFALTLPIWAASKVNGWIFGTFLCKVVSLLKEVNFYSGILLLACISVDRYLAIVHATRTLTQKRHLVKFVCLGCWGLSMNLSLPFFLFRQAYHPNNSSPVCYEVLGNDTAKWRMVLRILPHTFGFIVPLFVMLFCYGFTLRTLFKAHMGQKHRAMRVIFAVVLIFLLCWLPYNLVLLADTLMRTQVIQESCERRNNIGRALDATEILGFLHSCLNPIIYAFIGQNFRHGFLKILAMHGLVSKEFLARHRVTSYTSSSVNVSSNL
# In short: (§1)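 HEK293 cells stably co-expressing Gα16 with either CXCR1 or CXCR2 were seeded and grown for 24 h. They were loaded with 2 μmol L−1 Fluo-4 AM in HBSS (pH 7.4, with BSA and 250 μmol L−1 sulfinpyrazone) for 45 min at 37 °C, and excess dye was removed. Test compound was added for 10 min at room temperature before IL-8 injection. Calcium signal was read at ex 485/em 525 nm. IC50 came from nonlinear regression of log concentration–response curves; each experiment was run ≥3 times.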
# CXCR2 = target: T2, CXCR2 (Homo sapiens, UniProt P25025); test: CXCR2 antagonistic activity assay; assay type: cell-based
# T2 sequence (P25025 1-360): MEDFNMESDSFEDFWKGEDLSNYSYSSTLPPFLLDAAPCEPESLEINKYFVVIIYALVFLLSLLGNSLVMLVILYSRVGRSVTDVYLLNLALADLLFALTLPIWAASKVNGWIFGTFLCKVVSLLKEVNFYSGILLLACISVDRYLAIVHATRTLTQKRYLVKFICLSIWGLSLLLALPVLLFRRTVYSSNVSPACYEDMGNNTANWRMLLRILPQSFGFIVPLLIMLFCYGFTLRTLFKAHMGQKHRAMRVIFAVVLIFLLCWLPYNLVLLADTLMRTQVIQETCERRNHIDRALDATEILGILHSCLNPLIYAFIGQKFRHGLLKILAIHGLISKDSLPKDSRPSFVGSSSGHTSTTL
# In short: as §1
# SGF stability assay = assay type: in vitro ADME; details: @45 min, 37 °C, pH about 1.2
# In short: (§2)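 Two media were used. SIF: pancreatin 0.68 g per 100 mL of 50 mM potassium phosphate, pH 7.4. SGF: pepsin 3.2 g per 1000 mL of water with 2.0 g NaCl and 7.0 mL concentrated HCl, pH about 1.2. Test article was added from a 100 μg mL−1 stock and incubated at 37 °C with gentle agitation. Samples at 0, 15 and 45 min were quenched in methanol with 1 μg mL−1 internal standard and analysed by LC/MS. Percent remaining relative to 0 min used the peak-area ratio.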
# CFPAC1 cells [1] = test: Cell migration assay; assay type: cell-based; details: 10 μM, 24 h, 3 visual fields, control group 1221 ± 57 cells
# [2] = Oral pharmacokinetic study in rats; assay type: in vivo; details: SD, rat, plasma, 10 mg/kg
# In short: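 SD rats received test compound at 10 mg kg−1 by oral gavage in 2% DMSO + 98% (0.5% MC). Venous blood was sampled at 0, 0.25, 0.5, 1, 2, 4, 6, 8 and 24 h. Plasma was separated by centrifugation, stored at −20 °C and assayed by LC/MS. Cmax, Tmax, t1/2 and AUC were then calculated.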
# CFPAC1 cells [3] = test: Wound healing assay; assay type: cell-based; details: Homo sapiens, CFPAC-1, 48 h, read-out: migration inhibitory rate
# In short: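 CFPAC1 cells were seeded at 5 × 10^5 per well in 6-well plates and grown to 90% confluence. The monolayer was scratched with a sterile pipette tip and rinsed three times with PBS. Cells were then exposed to 1‰ DMSO or 10 μM test compound. Wounds were photographed at 0, 24 and 48 h. Inhibition (%) = [1 − (0 h area − 24 h or 48 h area)/0 h area] × 100.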
# [4] = Plasma stability assay, human plasma; assay type: in vitro ADME; details: @45 min, 37 °C
# In short: (§3)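 Rat or human plasma was spiked with test article from a 100 μg mL−1 stock and incubated at 37 °C with gentle agitation. Aliquots taken at 0, 15 and 45 min were quenched in methanol containing 1 μg mL−1 internal standard, then centrifuged and analysed by LC/MS. Percent remaining relative to 0 min was based on the analyte/internal standard peak-area ratio.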
# [5] = Liver microsome stability assay, human; assay type: in vitro ADME; details: @45 min, 37 °C, NADPH
# In short: (§4)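 Rat or human liver microsomes (1 mg mL−1) were mixed with NADPH (from a 50 mM stock) and pre-warmed for 5 min at 37 °C. Reactions were started with test article from a 100 μg mL−1 stock and kept at 37 °C. Samples at 0, 15 and 45 min were quenched in methanol containing 1 μg mL−1 internal standard, then centrifuged and analysed by LC/MS. Disappearance was derived from the analyte/internal standard peak-area ratio.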
# [6] = Liver microsome stability assay, rat; assay type: in vitro ADME; details: @45 min, 37 °C, NADPH
# In short: as §4
# SIF stability assay = assay type: in vitro ADME; details: @45 min, 37 °C, pH 7.4
# In short: as §2
# [7] = Plasma stability assay, rat plasma; assay type: in vitro ADME; details: @45 min, 37 °C
# In short: as §3
# CFPAC1 cells [8] = test: Anti-proliferation assay; assay type: cell-based; details: 6.25, 12.5, 25, 50 and 100 μM; 72 h; MTT
# In short: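 CFPAC1 pancreatic cancer cells were seeded at 4000 cells per well and left to adhere for 24 h. They were then exposed for 72 h to medium alone or to test compound at 6.25, 12.5, 25, 50 or 100 μM. Viability was read by MTT. Growth inhibition (%) = [1 − (A/B)] × 100, where A is treated and B is untreated absorbance.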
Structure (SMILES),IC50 (CXCR1) [µM],IC50 (CXCR2) [µM],Ratio = CXCR1 IC50/CXCR2 IC50 (selectivity for CXCR2 over CXCR1) (CXCR2),also measured
"CC(C)S(=O)(=O)c1c(Cl)ccc(Nc2c(NC3C[C@@H]4CC[C@H]3C4)c(=O)c2=O)c1O (stereo partly drawn) [2c, 3-(((1S,4R)-Bicyclo[2.2.1]heptan-2-yl)amino)-4-((4-chloro-2-hydroxy-3-(isopropylsulfonyl)phenyl)amino)cyclobut-3-ene-1,2-dione]",12.4,0.12,103.3,–
"CC(C)[S+]([O-])c1c(Cl)ccc(Nc2c(NC3C[C@@H]4CC[C@H]3C4)c(=O)c2=O)c1O (stereo partly drawn) [2d, 3-(((1S,4R)-Bicyclo[2.2.1]heptan-2-yl)amino)-4-((4-chloro-2-hydroxy-3-(isopropylsulfinyl)phenyl)amino)cyclobut-3-ene-1,2-dione]",6.5,0.092,70.7,–
"N#Cc1ccc(Nc2c(NC3C[C@@H]4CC[C@H]3C4)c(=O)c2=O)c(O)c1 (stereo partly drawn) [2b, 4-((2-(((1S,4R)-Bicyclo[2.2.1]heptan-2-yl)amino)-3,4-dioxocyclobut-1-en-1-yl)amino)-3-hydroxybenzonitrile]",42.7,0.45,94.9,–
"CC(C)(C)OC(=O)N1CCN(C(=O)c2cccc(Nc3c(NC4C[C@@H]5CC[C@H]4C5)c(=O)c3=O)c2O)CC1 (stereo partly drawn) [2g, Tert-butyl 4-(3-((2-(((1S,4R)-bicyclo[2.2.1]heptan-2-yl)amino)-3,4-dioxocyclobut-1-en-1-yl)amino)-2-hydroxybenzoyl)piperazine-1-carboxylate]",5.6,0.42,13.3,–
"O=C(c1cccc(Nc2c(NC3C[C@@H]4CC[C@H]3C4)c(=O)c2=O)c1O)N1CCCC1 (stereo partly drawn) [2e, 3-(((1S,4R)-Bicyclo[2.2.1]heptan-2-yl)amino)-4-((2-hydroxy-3-(pyrrolidine-1-carbonyl)phenyl)amino)cyclobut-3-ene-1,2-dione]",–,–,60.4,"Remaining percentage, SGF (SGF stability assay): >99%; number of cells traversed into the lower chamber of the Transwell (CFPAC1 cells [1]): 727 ± 50 cells; AUC(0-inf) [2]: 8940 ± 3460 ng·h/mL; AUC(0-t) [2]: 8820 ± 3560 ng·h/mL; Cmax [2]: 2860 ± 94 ng/mL; MRT [2]: 3.43 ± 0.73 h; Tmax [2]: 0.33 ± 0.14 h; half-life [2]: 2.58 ± 0.74 h; k el [2]: 7.92e-05 s⁻¹; inhibition at 10 µM (CFPAC1 cells [3]): 20.2%; Remaining percentage, plasma stability, human [4]: >99%; Remaining percentage, liver microsome stability, human [5]: 27% and 27.4 ± 4.3%; Remaining percentage, liver microsome stability, rat [6]: 84% and 84.2 ± 3.4%; Remaining percentage, SIF (SIF stability assay): 92.2 ± 2.0%; Remaining percentage, plasma stability, rat [7]: >99%; inhibitory effect on the CFPAC1 cell line (survival rate) (CFPAC1 cells [8]): no inhibitory effect"
"Cc1ccc(Nc2c(NC3C[C@@H]4CC[C@H]3C4)c(=O)c2=O)c(O)c1 (stereo partly drawn) [2a, 3-(((1S,4R)-Bicyclo[2.2.1]heptan-2-yl)amino)-4-((2-hydroxy-4-methylphenyl)amino)cyclobut-3-ene-1,2-dione]",86.1,3.8,22.7,–

# The next lines start with results.
IC50 (CXCR1) [µM],IC50 (CXCR2) [µM],Ratio = CXCR1 IC50/CXCR2 IC50 (selectivity for CXCR2 over CXCR1) (CXCR2),Structure (SMILES),also measured
7,0.062,113,"CN(C)C(=O)c1cccc(Nc2c(NC3C[C@@H]4CC[C@H]3C4)c(=O)c2=O)c1O (stereo partly drawn) [1a, 3-((2-(((1S,4R)-Bicyclo[2.2.1]heptan-2-yl)amino)-3,4-dioxocyclobut-1-en-1-yl)amino)-2-hydroxy-N,N-dimethylbenzamide]",–
> 100,> 100,–,"CN(C)C(=O)c1cccc(Nc2c(NC3C[C@H]4CC[C@@H](C3)N4C(=O)OC(C)(C)C)c(=O)c2=O)c1O (stereo partly drawn) [1b, Tert-butyl (1R,5S)-3-((2-((3-(dimethylcarbamoyl)-2-hydroxyphenyl)amino)-3,4-dioxocyclobut-1-en-1-yl)amino)-8-azabicyclo[3.2.1]octane-8-carboxylate]",–
48.8,23.6,2.1,"CN(C)C(=O)c1cccc(Nc2c(NCC3C[C@H]4CC[C@@H]3C4)c(=O)c2=O)c1O (stereo partly drawn) [1f, 3-((2-((((1R,4S)-Bicyclo[2.2.1]heptan-2-yl)methyl)amino)-3,4-dioxocyclobut-1-en-1-yl)amino)-2-hydroxy-N,N-dimethylbenzamide]",–
35.6,5.5,6.5,"CN(C)C(=O)c1cccc(Nc2c(NC3C[C@H]4CC[C@]3(C)C4(C)C)c(=O)c2=O)c1O (stereo partly drawn) [1c, 3-((3,4-Dioxo-2-(((1R,4R)-1,7,7-trimethylbicyclo[2.2.1]heptan-2-yl)amino)cyclobut-1-en-1-yl)amino)-2-hydroxy-N,N-dimethylbenzamide]",–
> 100,0.53,>188.7,"Cl.O=C(c1cccc(Nc2c(NC3C[C@@H]4CC[C@H]3C4)c(=O)c2=O)c1O)N1CCNCC1 (stereo partly drawn) [2h, 3-(((1S,4R)-Bicyclo[2.2.1]heptan-2-yl)amino)-4-((2-hydroxy-3-(piperazine-1-carbonyl)phenyl)amino)cyclobut-3-ene-1,2-dione hydrochloride]",–
10.3,0.59,17.5,"O=C(c1cccc(Nc2c(NC3C[C@@H]4CC[C@H]3C4)c(=O)c2=O)c1O)N1CCCCC1 (stereo partly drawn) [2f, 3-(((1S,4R)-Bicyclo[2.2.1]heptan-2-yl)amino)-4-((2-hydroxy-3-(piperidine-1-carbonyl)phenyl)amino)cyclobut-3-ene-1,2-dione]",–
30.8,2.6,11.8,"CN(C)C(=O)c1cccc(Nc2c(NCC3C[C@H]4C=C[C@@H]3C4)c(=O)c2=O)c1O (stereo partly drawn) [1e, 3-((2-((((1S,4S)-Bicyclo[2.2.1]hept-5-en-2-yl)methyl)amino)-3,4-dioxocyclobut-1-en-1-yl)amino)-2-hydroxy-N,N-dimethylbenzamide]",–
6.7,1,6.7,"CN(C)C(=O)c1cccc(Nc2c(NC3C[C@H]4C[C@@H]3C3CCC[C@@H]34)c(=O)c2=O)c1O (stereo partly drawn) [1d, 2-Hydroxy-N,N-dimethyl-3-((2-(((4R,7R,7aR)-octahydro-1H-4,7-methanoinden-5-yl)amino)-3,4-dioxocyclobut-1-en-1-yl)amino)benzamide]",–
